From PubChem
KCNK9 inh: KCNK9 potassium channel inhibitors, primary screen, HEK293 cells, thallium flux. Potassium channel subfamily K member 9 (Homo sapiens), Q9NPC2. FluxOR thallium flux fluorescence; hits give low values. B-score at 10 µM. 310,000 tested, 1.2% active. AID 488922, 2010;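 active = ratio B-score over 3 SD below the library mean, with starting fluorescence within 5 SD of its mean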;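 note: negative B-score means less thallium flux so channel inhibition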
KCNQ1 pot: potentiators or activators of KCNQ1 channel, primary screen, cell-based, thallium flux, high-throughput | Potassium voltage-gated channel subfamily KQT member 1 (Homo sapiens), P51787 | CHO-K1 KCNQ1, thallium flux FluxOR fluorescence; hits give high values | B-score at 10 µM | 310,000 tested, 0.35% active | AID 2648, 2010;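 active = fluorescence ratio B-score, a plate-corrected score, at least three library SD, with initial intensity B-score within 5 SD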
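System: CHO-K1 cells stably expressing KCNQ1 / Medium: assay buffer for compound exposure, DMSO matched across wells / Reagent: thallium- and potassium-containing depolarizing buffer / Compound: one concentration, matched DMSO / Incubation: 20 min compound pretreatment at room temperature / Measured by: kinetic FluxOR fluorescence, 10 s baseline plus 110 s post-stimulus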
KCNQ1 inh: inhibitors of human KCNQ1 channel, primary screen, cell-based, thallium flux, high-throughput; B-score at 10 µM; 310,000 tested, 1.3% active; AID 2642, 2010; CHO-K1 KCNQ1, FluxOR thallium flux fluorescence; hits give high values;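 active = compounds whose thallium flux B-score, printed positive for inhibition, exceeds three library SD while starting fluorescence stays within three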;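 note: channel opened by potassium depolarization with thallium stimulus after 20 min compound exposure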
KCNK3 block: human KCNK3 channel inhibitors, primary screen, CHO cells, FluxOR thallium flux, B-score; Potassium channel subfamily K member 3 (Homo sapiens), O14649; FluxOR fluorescence; hits give low values; B-score at 10 µM; 340,000 tested, 0.84% active;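 active = B-score under library mean minus 4 SD, starting fluorescence ratio at most library mean plus 5 SD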;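 note: more negative B-score means stronger inhibition of thallium flux through KCNK3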
Target sequence (O14649 whole entry, looked up): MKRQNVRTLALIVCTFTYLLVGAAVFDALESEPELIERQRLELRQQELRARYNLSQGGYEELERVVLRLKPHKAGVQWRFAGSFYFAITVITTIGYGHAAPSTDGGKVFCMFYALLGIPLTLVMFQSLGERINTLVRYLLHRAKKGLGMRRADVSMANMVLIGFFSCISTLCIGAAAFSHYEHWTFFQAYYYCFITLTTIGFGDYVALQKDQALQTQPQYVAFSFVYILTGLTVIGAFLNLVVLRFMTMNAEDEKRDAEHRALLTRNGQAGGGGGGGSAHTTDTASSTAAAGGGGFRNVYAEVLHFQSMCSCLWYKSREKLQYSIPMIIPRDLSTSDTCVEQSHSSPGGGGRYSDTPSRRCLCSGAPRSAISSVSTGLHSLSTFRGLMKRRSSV
hERG rescue: hERG rescue from dofetilide block, primary screen, cell-based, CHO-hERG, FluxOR thallium flux, dofetilide IC70; Voltage-gated inwardly rectifying potassium channel KCNH2 (Homo sapiens), Q12809; dofetilide IC70 present; activation (rescue from dofetilide block), less the hit threshold, % at 10 µM; 310,000 tested, 0.51% active;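 active = activation above the mean of controls blocked by dofetilide plus 5 SD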;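 note: thallium influx through hERG after potassium depolarization seen as dye fluorescence rise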
Starred values were filed as active, the others as inactive; i = inactive; . = not tested or not shown. Sampled rows, rich in hits. Any-hit rate of the full collection: about 3.1%.

SMILES | KCNK9 inh | KCNQ1 pot | KCNQ1 inh | KCNK3 block | hERG rescue
Cc1cc([N+](=O)[O-])c(Cl)cc1NC(=O)C(C)C | i | i | i | i | -4
CCCCCCC(C)(C)c1ccc([C@@H]2C[C@H](O)CC[C@H]2CCCO)c(O)c1 | . | . | . | -11* | .
CCOc1cccc(CNCCc2c(C)[nH]c3ccc(OC(F)(F)F)cc23)c1O | i | i | 12* | i | -21
NC(N)=N/N=C/c1ccc(N(c2ccccc2)c2ccccc2)cc1 | i | i | 7* | i | -33
CC1=Nc2ccccc2/C1=C/c1c(O)[nH]c(=O)[nH]c1=O | i | i | i | i | -2
Cc1c(C(=O)Nc2ccccc2)c2cc(O)ccc2n1Cc1ccccc1 | i | i | i | i | -11
CNc1cc(Cl)c2nonc2c1[N+](=O)[O-] | i | i | 10* | i | -24
O=C(O)CCC(=O)NCCC1=c2ccccc2=N/C1=C\c1c(O)n(Cc2ccc(F)cc2)c(=S)[nH]c1=O | i | i | i | i | 6.2*
COc1ccc(Cn2c(O)c(/C=N/NC(=O)c3ccncc3)c(=O)[nH]c2=O)cc1 | i | i | i | i | -13
C=CCN1CC[C@]23c4c5ccc(O)c4OC2C(O)C=CC3[C@H]1C5 (stereo partly specified) | . | . | . | i | .
Cc1cc[n+](Cc2ccccc2)cc1 | i | i | i | i | -2
CCn1c(O)c(C=Nc2ccc(N3CCOCC3)cc2)c(=O)n(CC)c1=S | i | i | 7* | i | -19
CC(=O)OC1CCC2(C)C(CCC3C4CC(N5CC5)C(C(C)=O)C4(C)CC(=O)C32)C1 (stereo unspecified) | . | . | . | i | .
Cc1cccc(N=C2c3cc([N+](=O)[O-])ccc3-c3c2cc([N+](=O)[O-])cc3[N+](=O)[O-])c1 | . | . | . | i | .
CC(CC(C)(C)N1CC1)=NNC(=O)Nc1cccc2ccccc12 | . | . | . | i | .
C/C(=N\NC(=O)c1ccccc1Cl)c1c(O)n(C2CCCCC2)c(=O)[nH]c1=O | i | i | i | i | -15
COc1ccc(NC(c2ccccc2)P(=O)(Oc2ccccc2)Oc2ccccc2)cc1 (stereo unspecified) | -6.6* | i | i | i | -4
O=C(O)c1ccc(-[n+]2c(-c3ccccc3)cc(-c3ccccc3)cc2-c2ccccc2)cc1 | i | i | i | i | -2
COc1ccc(CCNCc2cccn2C)cc1 | i | i | i | i | -6
CCN(CC)c1ccc(N=Cc2c(O)n(-c3ccccc3)c(=O)[nH]c2=O)cc1 | i | i | i | i | -11
Oc1ccc(C(=C(Cl)Cl)c2ccc(O)cc2)cc1 | i | i | 6* | . | -20
C/C(=N\NC(=O)c1ccccc1O)c1c(O)n(C2CCCCC2)c(=O)[nH]c1=O | i | i | 6* | i | -15
c1ccc(C[n+]2ccccc2)cc1 | i | i | 7* | i | -7
CN(C)CC(C(=O)Cc1ccccc1)c1ccccc1 (stereo unspecified) | . | . | . | i | .
Oc1cccc2cccnc12 | -11* | i | i | . | -2
COc1ccc(NP(=O)(Oc2cccc(C)c2)Oc2cccc(C)c2)cc1OC | i | i | i | i | -12
Cc1ccnc(NC(=O)CCCc2ccc(N(CCCl)CCCl)cc2)n1 | . | . | . | i | .
CN1[C@@H]2CCC[C@H]1CC(=O)C2 | . | . | . | i | .
CC1CCN(C(CC(=O)c2ccccc2)C(=O)c2ccccc2)CC1 (stereo unspecified) | . | . | . | -9.1* | .
CCCCn1c(O)c(/C=N/N2CCCCC2c2cccnc2)c(=O)[nH]c1=S (stereo unspecified) | i | i | i | i | -3
